We go through six molecules from ChEMBL document CHEMBL4433220, “Identification of the 2-Benzoxazol-2-yl-phenol Scaffold as New Hit for JMJD3 Inhibition” (ACS Med Chem Lett, 2019).

Data set [1] addresses T1, Lysine-specific demethylase 6B (Homo sapiens, UniProt O15054). The experiment in a line: Inhibition of recombinant human JMJD3 expressed in baculovirus infected Sf9 cells at 25 uM using biotinylated histone H3 peptide as substrate incubated for 15 mins followed by substrate addition and measured after 60 mins by AlphaScreen assay relative to control. A digest of the protocol:
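JMJD3 demethylase activity measured by AlphaScreen with compound at 25 μM; means ± SEM, n = 3.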
In general terms: Alpha assays give light when donor and acceptor beads are brought close together.

The test system of data set [2] is A-375. The experiment in a line: Cell cycle arrest in human A375 cells assessed as accumulation at G1 phase at 80 uM incubated for 24 hrs by propidium iodide staining-based flow cytometry (reference value: 59.63%). In kind it is functional. The essentials: (§1)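 A375 melanoma cells exposed to compound at 1, 5, 10, 20, 40, 80 or 100 μM for 24 h. Cells were collected, fixed in iced 70% ethanol for 2 h and stained with propidium iodide. Cell-cycle distribution was read by flow cytometry, n = 3. […]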
(In general: Flow cytometry measures light scatter and fluorescence of single cells or particles in a stream.)

For data set [3], the system named is A-375. The experiment in a line: Cell cycle arrest in human A375 cells assessed as accumulation at S phase at 40 uM incubated for 24 hrs by propidium iodide staining-based flow cytometry (reference value: 29.56%). Format: functional. A digest of the protocol: as §1
The test system of data set [4] is A-375. The experiment in a line: Cell cycle arrest in human A375 cells assessed as accumulation at G1 phase at 40 uM incubated for 24 hrs by propidium iodide staining-based flow cytometry (reference value: 59.63%). Format: functional. The essentials: as §1
Data set [5] has as its target Lysine-specific demethylase 6A (Homo sapiens, UniProt O15550). The experiment in a line: Inhibition of UTX (unknown origin) using histone H3 peptide as substrate incubated for 30 mins followed by substrate addition by AlphaScreen assay.
Data set [6] can be described thus: Apparent permeability of the compound in pH 7.4 phosphate buffer solution at 0.5 mM incubated for 24 hrs under gentle shaking condition by HPLC-UV detector based PAMPA assay. Format: ADME. A digest of the protocol:
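Parallel artificial membrane permeability assay (PAMPA); apparent permeability (Papp) reported in cm/s.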
On the technique in general: In PAMPA a lipid-coated filter parts donor from acceptor wells.

In data set [7] the target is T1, Lysine-specific demethylase 6B. The experiment in a line: Inhibition of JMJD3 in human A375 cells assessed as reduction in decrease of the H3K27me2 level at 100 uM incubated for 24 hrs by Western blot analysis. Format: cell-based. The essentials:
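A375 melanoma cells treated with 100 μM compound for 4 and 24 h, then lysed and run on SDS-PAGE. Western blot on nitrocellulose was probed with anti-H3K27me2 antibody.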

Data set [8] has as its system A-375. The experiment in a line: Cell cycle arrest in human A375 cells assessed as accumulation at S phase at 20 uM incubated for 24 hrs by propidium iodide staining-based flow cytometry (reference value: 29.56%). Format: functional. A digest of the protocol:
as §1

Data set [9] concerns A-375. The experiment in a line: Cell cycle arrest in human A375 cells assessed as accumulation at G1 phase at 20 uM incubated for 24 hrs by propidium iodide staining-based flow cytometry (reference value: 59.63%). Format: functional. The essentials:
as §1

Data set [10] concerns A-375. The data set is described as follows: Cell cycle arrest in human A375 cells assessed as accumulation at G1 phase at 100 uM incubated for 24 hrs by propidium iodide staining-based flow cytometry (reference value: 59.63%). In kind it is functional. The essentials: as §1
The subject of data set [11] is A-375. The experiment in a line: Cell cycle arrest in human A375 cells assessed as accumulation at G2/M phase at 80 uM incubated for 24 hrs by propidium iodide staining-based flow cytometry (reference value: 10.81%). Format: functional. The essentials:
as §1

Data set [12] concerns A-375. The data set is described as follows: Cell cycle arrest in human A375 cells assessed as accumulation at G2/M phase at 100 uM incubated for 24 hrs by propidium iodide staining-based flow cytometry (reference value: 10.81%). Format: functional. The essentials: as §1
The subject of data set [13] is A-375. The data set is described as follows: Cell cycle arrest in human A375 cells assessed as accumulation at G2/M phase at 40 uM incubated for 24 hrs by propidium iodide staining-based flow cytometry (reference value: 10.81%). In kind it is functional. A digest of the protocol: as §1
Data set [14] concerns the target T1, Lysine-specific demethylase 6B. The experiment in a line: Inhibition of recombinant human JMJD3 expressed in baculovirus infected Sf9 cells using biotinylated histone H3 peptide as substrate incubated for 15 mins followed by substrate addition and measured after 60 mins by AlphaScreen assay.
For data set [15], the system named is A-375. The data set is described as follows: Cell cycle arrest in human A375 cells assessed as accumulation at S phase at 100 uM incubated for 24 hrs by propidium iodide staining-based flow cytometry (reference value: 29.56%). Format: functional. A digest of the protocol: as §1
In data set [16] the test system is A-375. The data set is described as follows: Antiproliferative activity against human A375 cells incubated for 24 hrs by propidium iodide staining based flow cytometric analysis. The following applies: A-375, 24 h.
Data set [17] deals with A-375. The data set is described as follows: Cell cycle arrest in human A375 cells assessed as accumulation at S phase at 80 uM incubated for 24 hrs by propidium iodide staining-based flow cytometry (reference value: 29.56%). Format: functional. The essentials:
as §1

In data set [18] the test system is A-375. The data set is described as follows: Cell cycle arrest in human A375 cells assessed as accumulation at G2/M phase at 20 uM incubated for 24 hrs by propidium iodide staining-based flow cytometry (reference value: 10.81%). In kind it is functional. A digest of the protocol:
as §1

Calls of active or inactive are those of the source. No cut-off for these calls is given here.

T1 sequence (O15054 whole entry): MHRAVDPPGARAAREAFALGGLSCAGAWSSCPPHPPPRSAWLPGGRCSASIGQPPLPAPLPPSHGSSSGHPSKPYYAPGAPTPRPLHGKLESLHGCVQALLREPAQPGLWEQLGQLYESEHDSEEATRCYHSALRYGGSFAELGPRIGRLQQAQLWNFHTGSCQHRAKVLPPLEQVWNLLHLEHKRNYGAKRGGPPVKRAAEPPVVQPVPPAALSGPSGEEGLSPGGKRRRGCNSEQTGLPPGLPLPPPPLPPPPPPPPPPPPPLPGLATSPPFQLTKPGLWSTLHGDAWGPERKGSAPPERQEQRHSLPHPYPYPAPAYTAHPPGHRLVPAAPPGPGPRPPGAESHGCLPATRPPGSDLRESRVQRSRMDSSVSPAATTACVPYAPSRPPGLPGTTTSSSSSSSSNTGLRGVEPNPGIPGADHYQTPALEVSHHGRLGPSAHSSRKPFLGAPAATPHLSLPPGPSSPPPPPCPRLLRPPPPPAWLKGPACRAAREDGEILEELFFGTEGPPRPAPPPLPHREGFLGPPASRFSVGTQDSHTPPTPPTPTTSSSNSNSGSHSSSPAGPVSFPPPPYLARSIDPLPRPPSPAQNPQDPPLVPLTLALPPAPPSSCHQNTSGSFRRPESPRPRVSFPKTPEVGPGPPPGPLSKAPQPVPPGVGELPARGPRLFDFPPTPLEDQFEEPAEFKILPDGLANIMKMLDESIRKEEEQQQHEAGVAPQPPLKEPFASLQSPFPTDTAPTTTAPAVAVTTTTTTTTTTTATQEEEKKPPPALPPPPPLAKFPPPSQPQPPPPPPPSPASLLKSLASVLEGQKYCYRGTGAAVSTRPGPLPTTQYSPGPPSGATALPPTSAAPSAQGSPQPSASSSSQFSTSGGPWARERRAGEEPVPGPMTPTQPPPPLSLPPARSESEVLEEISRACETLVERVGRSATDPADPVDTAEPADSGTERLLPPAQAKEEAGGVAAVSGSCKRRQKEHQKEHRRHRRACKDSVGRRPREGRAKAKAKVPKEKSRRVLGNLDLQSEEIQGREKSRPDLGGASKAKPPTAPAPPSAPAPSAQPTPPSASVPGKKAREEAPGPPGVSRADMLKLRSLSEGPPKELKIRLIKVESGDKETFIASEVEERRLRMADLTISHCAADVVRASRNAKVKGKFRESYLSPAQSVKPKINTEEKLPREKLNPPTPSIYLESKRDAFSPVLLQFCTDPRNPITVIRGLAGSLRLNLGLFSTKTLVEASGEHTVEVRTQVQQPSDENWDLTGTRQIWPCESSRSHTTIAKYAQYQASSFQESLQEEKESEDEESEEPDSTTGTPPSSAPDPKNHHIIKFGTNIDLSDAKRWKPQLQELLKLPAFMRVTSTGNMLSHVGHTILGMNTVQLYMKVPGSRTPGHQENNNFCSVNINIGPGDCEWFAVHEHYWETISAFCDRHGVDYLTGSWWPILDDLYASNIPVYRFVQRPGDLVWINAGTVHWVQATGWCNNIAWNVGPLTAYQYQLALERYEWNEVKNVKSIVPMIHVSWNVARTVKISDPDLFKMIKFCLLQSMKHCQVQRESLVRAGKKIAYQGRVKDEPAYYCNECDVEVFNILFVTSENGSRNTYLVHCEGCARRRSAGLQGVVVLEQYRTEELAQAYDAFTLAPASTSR
Sequence of Lysine-specific demethylase 6A (O15550 whole entry): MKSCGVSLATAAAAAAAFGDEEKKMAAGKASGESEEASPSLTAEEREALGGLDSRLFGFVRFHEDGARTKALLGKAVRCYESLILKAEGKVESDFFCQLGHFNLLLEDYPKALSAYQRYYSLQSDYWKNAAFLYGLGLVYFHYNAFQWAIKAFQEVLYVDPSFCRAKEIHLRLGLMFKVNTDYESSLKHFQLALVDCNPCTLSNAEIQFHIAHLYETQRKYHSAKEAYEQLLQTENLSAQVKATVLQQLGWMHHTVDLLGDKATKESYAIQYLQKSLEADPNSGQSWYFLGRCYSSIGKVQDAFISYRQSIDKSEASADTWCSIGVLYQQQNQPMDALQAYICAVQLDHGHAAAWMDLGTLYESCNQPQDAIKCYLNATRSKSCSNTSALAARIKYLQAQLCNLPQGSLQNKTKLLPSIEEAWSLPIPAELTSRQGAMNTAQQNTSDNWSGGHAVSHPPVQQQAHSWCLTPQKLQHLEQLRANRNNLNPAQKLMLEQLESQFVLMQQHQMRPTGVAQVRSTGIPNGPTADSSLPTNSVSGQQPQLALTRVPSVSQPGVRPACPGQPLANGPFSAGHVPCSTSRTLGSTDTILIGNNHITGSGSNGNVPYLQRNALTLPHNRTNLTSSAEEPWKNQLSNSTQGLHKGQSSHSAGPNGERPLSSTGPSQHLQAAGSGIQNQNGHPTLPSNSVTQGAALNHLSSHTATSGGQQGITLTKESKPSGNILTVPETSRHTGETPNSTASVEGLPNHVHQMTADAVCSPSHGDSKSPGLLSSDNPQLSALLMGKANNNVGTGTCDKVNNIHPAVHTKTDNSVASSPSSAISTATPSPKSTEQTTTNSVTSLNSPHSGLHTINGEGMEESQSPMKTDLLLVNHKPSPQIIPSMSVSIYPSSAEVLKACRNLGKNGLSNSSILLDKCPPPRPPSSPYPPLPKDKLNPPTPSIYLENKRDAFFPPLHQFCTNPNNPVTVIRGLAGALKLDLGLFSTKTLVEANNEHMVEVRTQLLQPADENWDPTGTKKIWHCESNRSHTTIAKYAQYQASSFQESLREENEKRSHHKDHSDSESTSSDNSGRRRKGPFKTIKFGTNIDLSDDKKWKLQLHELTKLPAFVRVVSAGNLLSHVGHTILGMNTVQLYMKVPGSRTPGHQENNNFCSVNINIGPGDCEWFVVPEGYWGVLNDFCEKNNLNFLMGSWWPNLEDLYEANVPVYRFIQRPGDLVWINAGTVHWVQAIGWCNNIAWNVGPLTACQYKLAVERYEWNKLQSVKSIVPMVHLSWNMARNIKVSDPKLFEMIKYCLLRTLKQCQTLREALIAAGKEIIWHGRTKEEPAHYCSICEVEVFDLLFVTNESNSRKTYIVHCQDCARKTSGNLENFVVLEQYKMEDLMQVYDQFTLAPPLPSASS

Turning to `Oc1ccccc1-c1nc2ccccc2s1`, the inhibition (usually the percentage by which the read-out fell short of the control) in data set [1] was “inactive”.

Regarding `Oc1ccccc1-c1nc2ccccc2o1`, the inhibition in data set [1] worked out at 40%.

Take `Oc1c(F)cc(F)cc1-c1nc2ccccc2o1`: the inhibition in data set [1] was 20%.

Take `O=C(O)c1ccc(O)c(-c2nc3ccccc3o2)c1`: the inhibition in data set [1] worked out at 27%.

As for `Oc1ccc(O)c(-c2nc3ccccc3o2)c1`, the inhibition in data set [1] turned out to be 90%. In addition, the Activity in the data set on A-375 [2] is listed as 21.92%; in the data set on A-375 [3], 61.05%; in the data set on A-375 [4], 24.14%; in the data set on A-375 [8] it was 47.57%; in the data set on A-375 [9], 51.31%; in the data set with A-375 [10], 16.62%. Moreover, the Activity came out at 10.96% with A-375 [11]; 10% in the data set with A-375 [12]; 14.81% with A-375 [13]; 73.38% in the data set on A-375 [15]; 67.12% with A-375 [17]; 1.12% in the data set with A-375 [18]. Moreover, the IC50 (usually the concentration at which inhibition is half-maximal) in data set [5] was found to be 25.7 µM; in [14], 1.2 µM; in the data set with A-375 [16], 24.7 µM. Besides, in data set [6], the Papp (commonly the rate of passage across a membrane or cell layer, normalised by area and donor concentration) at 24 h, 500 µM is 0.912 ×10⁻⁶ cm/s. The inhibition result in [7] is “Active”.

As to `COc1cc2c(cc1-c1nc3ccccc3o1)OCO2`, the inhibition entry in [1] was “inactive”.
